Reference: ChEMBL document CHEMBL3868593, “Chlojaponilactone B from Chloranthus japonicus: Suppression of Inflammatory Responses via Inhibition of the NF-κB Signaling Pathway” (J Nat Prod, 2016)
Active and inactive are the calls of the source. No cut-off for these calls is given here.

Legend:
RAW264.7 [1] = assay: Inhibition of LPS-induced NF-kappaB (unknown origin) transactivation expressed in mouse RAW264.7 cells at 20 uM pretreated for 30 mins followed by LPS stimulation for 6 hrs by luciferase reporter gene assay; assay type: cell-based; conditions: Homo sapiens
In short: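 RAW 264.7/NF-κB-luc cells (RAW 264.7 stably carrying an NF-κB-driven luciferase reporter), kept in DMEM with 10% FBS, penicillin/streptomycin and 500 μg/mL G418. Seeded at 5 × 10^5 per well for 24 h, then compound for 30 min before LPS 500 ng/mL for 6 h; DMSO 0.5% vehicle, PDTC 20 μM positive control. Firefly luminescence read on lysates; means ± SD of three independent experiments.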

[2] = Antiinflammatory activity in mouse RAW264.7 cells assessed as inhibition of LPS-induced NO production pretreated for 30 mins followed by LPS stimulation for 24 hrs by Griess assay; assay type: functional, cell-based
In short: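 Cells seeded at 5 × 10^4 per well, grown 24 h, pretreated 30 min, then stimulated with 500 ng/mL LPS for 24 h; 0.5% DMSO vehicle in all wells; LPS-only and unstimulated blanks included; L-NIL as positive control. Medium reacted with Griess reagent, absorbance at 540 nm; IC50 reported.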

RAW264.7 [3] = assay: Inhibition of NF-kappaB in mouse RAW264.7 cells assessed as reduction in LPS-induced IL-6 level pretreated for 30 mins followed by LPS stimulation for 24 hrs by ELISA; assay type: cell-based
In short: (§1)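 Pretreatment at 0.3, 1, 3 or 9 μM for 30 min, then LPS 500 ng/mL for 24 h; culture supernatant assayed for TNF-α and IL-6 by ELISA kits; means ± SD of three independent experiments.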

Mus musculus [4] = assay: Antiinflammatory activity in BALB/c mouse assessed as inhibition of TPA-induced ear edema at 10 mg/ml applied topically pretreated for 30 mins followed by TPA exposure measured after 4 hrs; assay type: functional
In short: (§2)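 Topical dosing of right ear at 2.5, 5 or 10 mg/mL, 30 min before TPA; left ear given acetone only as solvent control; 1% hydrocortisone as positive control. Mice killed 4 h after TPA, 7 mm central punches taken from both ears and weighed; edema rate (%) = [(weight right − weight left)/weight left] × 100%. n = 8 mice per group.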

[5] = molecular target: Transcription factor p65 (Mus musculus) (UniProt Q04207); assay: Inhibition of LPS-induced NF-kappaB p65 subunit translocation into nucleus of mouse RAW264.7 cells at 10 uM pretreated for 30 mins followed by LPS stimulation for 3 hrs by DAPI staining based immunofluorescence assay; assay type: cell-based
In short: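 Cells at 1 × 10^5/mL plated overnight, pretreated 30 min, then LPS 500 ng/mL for 3 h; fixed in 4% formaldehyde, permeabilized with 1% Triton X-100, blocked in 5% BSA, anti-p65 (1:100) overnight at 4 °C, Alexa 594 secondary, DAPI nuclei. High-content imaging; nuclear minus cytoplasmic fluorescence; three independent experiments.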

RAW264.7 [6] = assay: Inhibition of LPS-induced NF-kappaB (unknown origin) transactivation expressed in mouse RAW264.7 cells pretreated for 30 mins followed by LPS stimulation for 6 hrs by luciferase reporter gene assay; assay type: cell-based; conditions: Homo sapiens
In short: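 RAW 264.7 line stably carrying NF-κB-driven firefly luciferase, maintained with 500 μg/mL G418; seeded 5 × 10^5 per well, 24 h, pretreated 30 min at 2.5–20 μM, then 500 ng/mL LPS for 6 h; 0.5% DMSO vehicle; 20 μM PDTC positive control. Lysate luminescence read; three independent experiments, means ± SD.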

RAW264.7 [7] = assay: Inhibition of NF-kappaB in mouse RAW264.7 cells assessed as reduction in LPS-induced iNOS protein expression pretreated for 30 mins followed by LPS stimulation for 12 hrs by Western blot analysis; assay type: cell-based
In short: (§3)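 Cells 5 × 10^5 per well grown 24 h, serum-starved 12 h, pretreated 30 min, then LPS 500 ng/mL for 12 h. Lysates protein-normalized by BCA, 10% SDS-PAGE, PVDF, anti-iNOS or anti-COX-2 (1:1000) overnight at 4 °C, ECL detection; β-tubulin loading control.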

Mus musculus [8] = assay: Antiinflammatory activity in TPA-induced ear edema BALB/c mouse model assessed as reduction in epidermal hyperplasia at 10 mg/ml applied topically pretreated for 30 mins followed by TPA exposure measured after 4 hrs by hematoxylin and eosin staining based light microscopic method; assay type: functional, tissue-based
In short: (§4)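 Right ear pretreated topically (2.5, 5, 10 mg/mL) 30 min before TPA for 4 h; left ear acetone only; 1% hydrocortisone as positive control. Ears fixed in 4% paraformaldehyde, paraffin-embedded, cut at 4 μm, H&E stained; representative area examined qualitatively by light microscopy at 200×; n = 8 mice per group.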

RAW264.7 [9] = assay: Inhibition of NF-kappaB in mouse RAW264.7 cells assessed as reduction in LPS-induced COX2 expression at 1 to 9 uM pretreated for 30 mins followed by LPS stimulation for 12 hrs by Western blot analysis; assay type: cell-based; in short: as §3
Mus musculus [10] = assay: Antiinflammatory activity in TPA-induced ear edema BALB/c mouse model assessed as reduction in inflammatory cell infilteration at 10 mg/ml applied topically pretreated for 30 mins followed by TPA exposure measured after 4 hrs by hematoxylin and eosin staining based light microscopic method; assay type: functional, tissue-based; in short: as §4
Mus musculus [11] = assay: Antiinflammatory activity in BALB/c mouse assessed as inhibition of TPA-induced ear edema applied topically pretreated for 30 mins followed by TPA exposure measured after 4 hrs; assay type: functional; in short: as §2
RAW264.7 [12] = assay: Inhibition of NF-kappaB in mouse RAW264.7 cells assessed as reduction in LPS-induced degradation of IkappaB-alpha pretreated for 30 mins followed by LPS stimulation for 1 hr by Western blot analysis; assay type: cell-based
In short: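 Serum-starved (12 h) cells pretreated 30 min at 2.5, 5 or 10 μM or 0.5% DMSO, then LPS 500 ng/mL for 1 h; Western blot for IκB-α and phospho-IκB-α (1:1000, 4 °C overnight), ECL, β-tubulin loading control; bands quantified from three independent experiments.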

RAW264.7 [13] = assay: Inhibition of NF-kappaB in mouse RAW264.7 cells assessed as reduction in LPS-induced TNF-alpha level pretreated for 30 mins followed by LPS stimulation for 24 hrs by ELISA; assay type: cell-based; in short: as §1
Mus musculus [14] = assay: Antiinflammatory activity in TPA-induced ear edema BALB/c mouse model assessed as reduction in inflammatory cell infilteration applied topically pretreated for 30 mins followed by TPA exposure measured after 4 hrs by hematoxylin and eosin staining based light microscopic method; assay type: functional, tissue-based; in short: as §4
Mus musculus [15] = assay: Antiinflammatory activity in TPA-induced ear edema BALB/c mouse model assessed as reduction in epidermal hyperplasia applied topically pretreated for 30 mins followed by TPA exposure measured after 4 hrs by hematoxylin and eosin staining based light microscopic method; assay type: functional, tissue-based; in short: as §4

Sequence of Transcription factor p65 (Mus musculus) (Q04207 whole entry): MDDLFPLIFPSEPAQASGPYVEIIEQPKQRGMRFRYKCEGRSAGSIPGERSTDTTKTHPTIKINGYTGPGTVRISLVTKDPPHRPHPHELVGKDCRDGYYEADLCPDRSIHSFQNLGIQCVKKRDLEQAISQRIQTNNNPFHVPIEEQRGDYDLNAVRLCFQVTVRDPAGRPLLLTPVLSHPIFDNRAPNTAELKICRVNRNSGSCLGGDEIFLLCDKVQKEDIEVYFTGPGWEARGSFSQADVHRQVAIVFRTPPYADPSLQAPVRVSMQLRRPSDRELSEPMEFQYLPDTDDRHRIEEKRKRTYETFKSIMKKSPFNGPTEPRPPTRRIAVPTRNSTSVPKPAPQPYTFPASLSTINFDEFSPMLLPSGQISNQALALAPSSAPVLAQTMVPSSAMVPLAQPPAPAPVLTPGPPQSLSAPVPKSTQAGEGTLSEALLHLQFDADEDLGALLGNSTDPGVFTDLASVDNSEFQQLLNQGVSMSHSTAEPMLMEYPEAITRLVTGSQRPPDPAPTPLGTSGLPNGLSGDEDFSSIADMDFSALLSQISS

S=C(S)N1CCCC1
inhibition (RAW264.7 [1]): Active

CC1=C2CC3=C(CO)[C@H]4C[C@H]4[C@]3(C)C[C@@H]2OC1=O [CHLORAJAPOLIDE C]
IC50 [2]: > 50 µM

C=C1[C@H]2C[C@H]2[C@]2(C)C=C3OC(=O)C(C)=C3[C@H](OC(C)=O)[C@@H]12
inhibition (RAW264.7 [3]): Dose-dependent effect | inhibition at 10000 µg/mL (Mus musculus [4]): 23.5% | inhibition [5]: Active | IC50 [2]: 1.4 µM | inhibition (RAW264.7 [6]): Dose-dependent effect | inhibition (RAW264.7 [7]): Dose-dependent effect | Activity (Mus musculus [8]): Active | inhibition (RAW264.7 [9]): Active | Activity (Mus musculus [10]): Active | inhibition (Mus musculus [11]): Dose-dependent effect | inhibition (RAW264.7 [12]): Dose-dependent effect | inhibition (RAW264.7 [13]): Dose-dependent effect

C=C1[C@H]2C[C@H]2[C@]2(C)[C@H](O)[C@]3(OC)OC(=O)C(C)=C3C[C@@H]12
IC50 [2]: > 50 µM

C[C@]12CCC(=O)C=C1CC[C@@H]1[C@@H]2[C@@H](O)C[C@@]2(C)[C@H]1CC[C@]2(O)C(=O)CO [HYDROCORTISONE]
Activity (Mus musculus [14]): Active | Activity (Mus musculus [15]): Active | inhibition (INH) (Mus musculus [11]): 56.33%

C=C1[C@H]2C[C@H]2[C@@]2(C)[C@H]1CC1=C(C)C(=O)O[C@@]1(O)[C@H]2O
IC50 [2]: 35.4 µM

C=C1[C@H]2C[C@H]2[C@]2(C)C=C3OC(=O)C(C)=C3C[C@@H]12 [CHLORANTHALACTONE A]
IC50 [2]: 33.2 µM

C=C1[C@H]2C[C@H]2[C@]2(C)[C@H](O)[C@@]3(OC)OC(=O)C(C)=C3C[C@@H]12
IC50 [2]: > 50 µM

C=C1[C@H]2C[C@H]2[C@]2(C)C[C@@H]3OC(=O)C(C)=C3C[C@@H]12
IC50 [2]: > 50 µM

C=C1[C@H]2C[C@H]2[C@]2(C)C=C3OC(=O)C(C)=C3C[C@@]12O
IC50 [2]: > 50 µM

C=C1[C@H]2C[C@H]2[C@]2(C)C[C@@H]3OC(=O)C(C)=C3C[C@]12O [SARCANDRALACTONE A]
IC50 [2]: > 50 µM

CC(=N)NCCCC[C@H](N)C(=O)O [L-NIL]
IC50 [2]: 7.5 µM
